Data taken from ChEMBL document CHEMBL1177846, “Benzylidene/2-chlorobenzylidene hydrazides: synthesis, antimicrobial activity, QSAR studies and antiviral evaluation” (Eur J Med Chem, 2010).
Values after ≈ are worked out from the molar mass of the structure shown. Active and inactive are the calls of the source. The calls are words filed in the database; no cut-off is given here.

Assays:
[1] = system: Respiratory syncytial virus; assay: Antiviral activity against RSV infected in human HeLa cells assessed as inhibition of virus-induced cytopathic effect after 3 days by MTS assay; assay type: functional, organism-based; conditions: 72 h
In short: (§1)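 Confluent cell monolayers were infected with 100 CCID50 of virus and allowed 2 h adsorption at 37 °C. Virus was then removed and serial compound dilutions were added. Cultures were incubated at 37 °C for 3 days, until CPE was complete in the untreated virus control. EC50 was the concentration giving 50% inhibition of virus-induced CPE, by visual score or by MTS formazan cell viability.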

Coxsackievirus B4 [2] = assay: Antiviral activity against Coxsackie virus B4 infected in human HeLa cells assessed as inhibition of virus-induced cytopathic effect after 3 days by MTS assay; assay type: functional, organism-based; conditions: Enterovirus B, 72 h; in short: as §1
[3] = (§2) Cytotoxicity against human HeLa cells after 3 days by MTS assay; assay type: cell-based; conditions: HeLa cells
In short: (§3)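 Uninfected HeLa cells were run in parallel with the antiviral assay and exposed to serial compound dilutions. CC50 is the 50% cytotoxic concentration from colorimetric formazan-based MTS cell viability.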

[4] = system: Vesicular stomatitis virus; assay: Antiviral activity against VSV infected in human HeLa cells assessed as inhibition of virus-induced cytopathic effect after 3 days by MTS assay; assay type: functional, organism-based; conditions: 72 h; in short: as §1
HeLa = assay: as §2; assay type: cell-based; conditions: hela, 72 h; in short: as §3
Staphylococcus aureus = assay: Antibacterial activity against Staphylococcus aureus after 24 hrs by serial dilution method; assay type: functional
Bacillus subtilis = assay: Antibacterial activity against Bacillus subtilis after 24 hrs by serial dilution method; assay type: functional
Escherichia coli = assay: Antibacterial activity against Escherichia coli after 24 hrs by serial dilution method; assay type: functional
Candida albicans = assay: Antifungal activity against Candida albicans after 48 hrs by serial dilution method; assay type: functional
In short: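 Serial compound dilutions in Sabouraud dextrose broth (tube dilution), incubated 37 °C for 48 h. MIC was read as the lowest concentration with no growth.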

Aspergillus niger = assay: Antifungal activity against Aspergillus niger after 7 days by serial dilution method; assay type: functional
Feline coronavirus = assay: Antiviral activity against Feline caronavirus infected in […] cells assessed as inhibition of virus-induced cytopathic effect after 3 days by MTS assay; assay type: functional, organism-based; in short: as §1
Felid alphaherpesvirus 1 = assay: Antiviral activity against Feline herpesvirus 1 infected in […] cells assessed as inhibition of virus-induced cytopathic effect after 3 days by MTS assay; assay type: functional, organism-based; in short: as §1
Human alphaherpesvirus 1 [5] = assay: Antiviral activity against Herpes simplex virus 1 KOS infected in human HEL cells assessed as inhibition of virus-induced cytopathic effect after 3 days by MTS assay; assay type: functional, organism-based; in short: as §1
Human alphaherpesvirus 2 = assay: Antiviral activity against Herpes simplex virus 2 G infected in human HEL cells assessed as inhibition of virus-induced cytopathic effect after 3 days by MTS assay; assay type: functional, organism-based; conditions: strain G; in short: as §1
Vaccinia virus = assay: Antiviral activity against Vaccinia virus infected in human HEL cells assessed as inhibition of virus-induced cytopathic effect after 3 days by MTS assay; assay type: functional, organism-based; conditions: Orthopoxvirus vaccinia; in short: as §1
Human alphaherpesvirus 1 [6] = assay: Antiviral activity against acyclovir-resistant […] kinase-deficient HSV1 KOS infected in human HEL cells assessed as inhibition of virus-induced cytopathic effect after 3 days by MTS assay; assay type: functional, organism-based; in short: as §1
[7] = system: Vesicular stomatitis virus; assay: Antiviral activity against VSV infected in human HEL cells assessed as inhibition of virus-induced cytopathic effect after 3 days by MTS assay; assay type: functional, organism-based; in short: as §1
Influenza A virus [8] = assay: Antiviral activity against influenza A virus H1N1 infected in MDCK cells assessed as inhibition of virus-induced cytopathic effect after 3 days by MTS assay; assay type: functional, organism-based; in short: as §1
Influenza A virus [9] = assay: Antiviral activity against influenza A virus H3N2 infected in MDCK cells assessed as inhibition of virus-induced cytopathic effect after 3 days by MTS assay; assay type: functional, organism-based; in short: as §1
Influenza B virus = assay: Antiviral activity against influenza B virus infected in MDCK cells assessed as inhibition of virus-induced cytopathic effect after 3 days by MTS assay; assay type: functional, organism-based; in short: as §1
Human respirovirus 3 = assay: Antiviral activity against Parainfluenza 3 virus infected in african green monkey Vero cells assessed as inhibition of virus-induced cytopathic effect after 3 days by MTS assay; assay type: functional, organism-based; in short: as §1
[10] = system: Mammalian orthoreovirus 1; assay: Antiviral activity against Reovirus 1 infected in african green monkey Vero cells assessed as inhibition of virus-induced cytopathic effect after 3 days by MTS assay; assay type: functional, organism-based; in short: as §1
Sindbis virus = assay: Antiviral activity against Simbidis virus infected in african green monkey Vero cells assessed as inhibition of virus-induced cytopathic effect after 3 days by MTS assay; assay type: functional, organism-based; in short: as §1
Coxsackievirus B4 [11] = assay: Antiviral activity against Coxsackie virus B4 infected in african green monkey Vero cells assessed as inhibition of virus-induced cytopathic effect after 3 days by MTS assay; assay type: functional, organism-based; in short: as §1
Punta Toro virus = assay: Antiviral activity against Punta toro virus infected in african green monkey Vero cells assessed as inhibition of virus-induced cytopathic effect after 3 days by MTS assay; assay type: functional, organism-based; in short: as §1

| SMILES | MBC (Staphylococcus aureus) [uM/ml] | MBC (Bacillus subtilis) [uM/ml] | MBC (Escherichia coli) [uM/ml] | MFC (Candida albicans) [uM/ml] | -logMIC (Aspergillus niger) | MFC (Aspergillus niger) [uM/ml] | inhibition (Feline coronavirus) | inhibition (Felid alphaherpesvirus 1) | inhibition (Human alphaherpesvirus 1 [5]) | inhibition (Human alphaherpesvirus 2) | inhibition (Vaccinia virus) | inhibition (Human alphaherpesvirus 1 [6]) | inhibition [7] | inhibition (Influenza A virus [8]) | inhibition (Influenza A virus [9]) | inhibition (Influenza B virus) | inhibition (Human respirovirus 3) | inhibition [10] | inhibition (Sindbis virus) | inhibition (Coxsackievirus B4 [11]) | other results |
| --- | --- | --- | --- | --- | --- | --- | --- | --- | --- | --- | --- | --- | --- | --- | --- | --- | --- | --- | --- | --- | --- |
| NC(=O)c1ncn([C@@H]2O[C@H](CO)[C@@H](O)[C@H]2O)n1 [RIBAVIRIN] | – | – | – | – | – | – | – | – | – | – | – | – | – | – | – | – | – | – | – | – | EC50 [1]: 6.6 µM; EC50 (Coxsackievirus B4 [2]): 73.1 µM; CC50 at 72 h [3]: > 250 µg/mL; MCC at 72 h [3]: > 250 µM; EC50 [4]: 17.2 µM |
| COc1cc(OC)cc(C(=O)N/N=C/c2ccccc2Cl)c1 | >0.157 | 0.039 | >0.157 | 0.019 | 1.56 | >0.157 | inactive | inactive | inactive | inactive | inactive | inactive | inactive | inactive | inactive | inactive | inactive | inactive | inactive | inactive | EC50 [1]: > 20 µg/mL; EC50 (Coxsackievirus B4 [2]): > 20 µg/mL; MCC at 72 h [3]: 100 µg/mL; CC50 (HeLa): 64 µg/mL (≈ 201 µM); EC50 [4]: 13.2 µg/mL; -logMIC (Candida albicans): 2.01; inhibition (Punta Toro virus): inactive |
| CCCCCCCCCCCCCCCCCC(=O)N/N=C/c1ccccc1Cl | >0.119 | 0.029 | >0.119 | >0.119 | 1.29 | 0.059 | inactive | inactive | inactive | inactive | inactive | inactive | inactive | inactive | inactive | inactive | inactive | inactive | inactive | inactive | -logMIC (Staphylococcus aureus): 1.53; -logMIC (Bacillus subtilis): 1.53; inhibition (Punta Toro virus): inactive |
| O=C(N/N=C/c1ccccc1)c1cc([N+](=O)[O-])cc([N+](=O)[O-])c1 | >0.159 | 0.159 | >0.159 | 0.159 | 1.7 | 0.079 | inactive | inactive | inactive | inactive | inactive | inactive | inactive | inactive | inactive | inactive | inactive | inactive | inactive | inactive | inhibition (Punta Toro virus): inactive |
| Cc1cccc(C(=O)N/N=C/c2ccccc2)c1 | >0.21 | 0.052 | >0.21 | >0.21 | 1.58 | >0.21 | inactive | inactive | inactive | inactive | inactive | inactive | inactive | inactive | inactive | inactive | inactive | inactive | inactive | inactive | inhibition (Punta Toro virus): inactive |
| Cc1cccc(C(=O)N/N=C/c2ccccc2Cl)c1 | >0.183 | 0.045 | 0.045 | >0.183 | 1.51 | >0.183 | inactive | inactive | inactive | inactive | inactive | inactive | inactive | inactive | inactive | inactive | inactive | inactive | inactive | inactive | inhibition (Punta Toro virus): inactive |
| CCCCCCCCCCCC(=O)N/N=C/c1ccccc1 | >0.166 | >0.166 | 0.041 | >0.166 | 1.21 | >0.166 | inactive | inactive | inactive | inactive | inactive | inactive | inactive | inactive | inactive | inactive | inactive | inactive | inactive | inactive | inhibition (Punta Toro virus): inactive |
| O=C(/C=C/c1ccccc1)N/N=C/c1ccccc1Cl | 0.176 | 0.088 | >0.176 | >0.176 | 1.76 | >0.176 | inactive | inactive | inactive | inactive | inactive | inactive | inactive | inactive | inactive | inactive | inactive | inactive | inactive | inactive | inhibition (Punta Toro virus): inactive |
| Nc1ncnc2c1ncn2C[C@H](O)CO [(S)-DHPA] | – | – | – | – | – | – | – | – | – | – | – | – | – | – | – | – | – | – | – | – | EC50 [1]: > 250 µM; EC50 (Coxsackievirus B4 [2]): > 250 µM; CC50 at 72 h [3]: > 250 µg/mL; MCC at 72 h [3]: > 250 µM; EC50 [4]: > 250 µM |
| CCCCCCCCCCCCCC(=O)N/N=C/c1ccccc1 | >0.152 | >0.152 | >0.152 | >0.152 | 1.24 | >0.152 | inactive | inactive | inactive | inactive | inactive | inactive | inactive | inactive | inactive | inactive | inactive | inactive | inactive | inactive | inhibition (Punta Toro virus): inactive |
| CCCCCCCCCCCCCC(=O)N/N=C/c1ccccc1Cl | >0.137 | >0.137 | 0.034 | >0.137 | 1.12 | >0.137 | inactive | inactive | inactive | inactive | inactive | inactive | inactive | inactive | inactive | inactive | inactive | inactive | inactive | inactive | inhibition (Punta Toro virus): inactive |
